The test system of series [1] is CCRF-CEM. The series can be described thus: Compound was evaluated for the cytotoxicity against CEM cell proliferation by 50%. The note with it: Homo sapiens. Type of series: functional.
Series [2] in a line: Partition coefficient (logP). It counts as physicochemical. The note with it: octanol/water. The gist of the method:
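LogP measured as the 1-octanol/water partition coefficient.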

Series [3] has as its system CCRF-CEM. The series can be described thus: Concentration required to protect CEM cells against cytopathicity of HIV-1 by 50%. It counts as functional, cell-based. The note with it: Homo sapiens. (In general: Protection from cytopathic effect is a common read-out in antiviral testing.)
Series [4] has as its system CCRF-CEM. The experiment in a line: Concentration required to protect CEM cells against cytopathicity of HIV-2 by 50%. The note with it: Homo sapiens. Type of series: functional, cell-based.
Series [5] deals with CCRF-CEM. The series can be described thus: Concentration required to protect CEM/TK- cells against cytopathicity of HIV-2 by 50%. Type of series: functional, cell-based. The note with it: Homo sapiens.

CC50, logP and EC50 data for eight molecules are collected here from ChEMBL document CHEMBL1133045, “Enhancing the aqueous solubility of d4T-based phosphoramidate prodrugs” (Bioorg Med Chem Lett, 2000).

One may read the CC50 as the concentration that lowers cell viability or growth by half. As usually defined, the logP is a log measure of how a compound divides between an organic and an aqueous phase. A higher logP goes with a more lipophilic compound. For orientation: EC50 means the concentration that produces a half-maximal response. Read a low EC50 as greater potency.

`COC(=O)C(C)NP(=O)(OC[C@@H]1C=C[C@H](n2cc(C)c(=O)[nH]c2=O)O1)Oc1ccccc1` (stereo partly specified) returned a CC50 with CCRF-CEM [1] of 33000 nM. The logP in series [2] stood at 1.04.

As to `COC(=O)C(N)Cc1ccc(OP(=O)(NC(C)C(=O)OC)OCC2C=CC(n3cc(C)c(=O)[nH]c3=O)O2)cc1` (stereo unspecified), the EC50 stood at 4000 nM in the series on CCRF-CEM [3], 10000 nM with CCRF-CEM [4] and 5000 nM in the series with CCRF-CEM [5]. The molecule further had a log partition coefficient (logP) in series [2] of 0.09.

`COC(=O)C(C)NP(=O)(OCC1C=CC(n2cc(C)c(=O)[nH]c2=O)O1)Oc1ccc(CC(NC(=O)OC(C)(C)C)C(=O)OC)cc1` (stereo unspecified): the figures for the EC50 with CCRF-CEM [3], in the series on CCRF-CEM [4] and with CCRF-CEM [5] were 650 nM, 700 nM and 800 nM, respectively. The CC50 with CCRF-CEM [1] was 217000 nM. The molecule further showed a logP in series [2] of 1.07.

Regarding `COCCOc1ccc(OP(=O)(NC(C)C(=O)OC)OCC2C=CC(n3cc(C)c(=O)[nH]c3=O)O2)cc1` (stereo unspecified), the figures for the EC50 in the series with CCRF-CEM [3], in the series on CCRF-CEM [4] and in the series on CCRF-CEM [5] were 90 nM, 600 nM and 340 nM, respectively. In the series with CCRF-CEM [1], the CC50 was found to be 35000 nM. Moreover, the logP in series [2] is 0.86.

As for `COCCOCCOc1ccc(OP(=O)(NC(C)C(=O)OC)OCC2C=CC(n3cc(C)c(=O)[nH]c3=O)O2)cc1` (stereo unspecified), the EC50 with CCRF-CEM [3] came out at 550 nM; in the series with CCRF-CEM [4], 1000 nM; in the series on CCRF-CEM [5], 1200 nM. Besides, the midpoint of cytotoxicity with CCRF-CEM [1], the CC50, lay at 47000 nM. Also, in series [2], the logP stood at 0.86.

Regarding `CCOCCOc1ccc(OP(=O)(NC(C)C(=O)OC)OCC2C=CC(n3cc(C)c(=O)[nH]c3=O)O2)cc1` (stereo unspecified), the EC50 in the series with CCRF-CEM [3] worked out at 200 nM; in the series with CCRF-CEM [4], 250 nM; in the series on CCRF-CEM [5], 400 nM. Moreover, the CC50 in the series on CCRF-CEM [1] turned out to be 64000 nM. In series [2], this molecule returned a logP of 1.1.

With `COC(=O)C(C)NP(=O)(OC[C@@H]1C=C[C@H](n2cc(C)c(=O)[nH]c2=O)O1)Oc1ccc(OC)cc1` (stereo partly specified), the EC50 came to 57 nM in the series on CCRF-CEM [3], 53 nM in the series with CCRF-CEM [4] and 47 nM with CCRF-CEM [5]. Also, the CC50 in the series with CCRF-CEM [1] was above 100000 nM. The logP in series [2] was determined as 1.09.

For the molecule `COCCOCCOCCOc1ccc(OP(=O)(NC(C)C(=O)OC)OCC2C=CC(n3cc(C)c(=O)[nH]c3=O)O2)cc1` (stereo unspecified), the concentration giving a half-maximal response (EC50) was determined as 750 nM with CCRF-CEM [3], 1300 nM in the series with CCRF-CEM [4] and 1350 nM in the series on CCRF-CEM [5]. This molecule also displayed a CC50 in the series with CCRF-CEM [1] of 114000 nM. For the same molecule, the logP in series [2] worked out at 0.86.
